These results are taken from ChEMBL document CHEMBL4680091, “Discovery of Novel Spiro[3H-indole-3,2'-pyrrolidin]-2(1H)-one Compounds as Chemically Stable and Orally Active Inhibitors of the MDM2-p53 Interaction” (J Med Chem, 2016).

Where only a bound is given, the exact number is not on record here.

The nature of series [1]: Cmax in NMRI mouse at 50 mg/kg, po. It counts as ADME, organism-based. On the set-up: route oral, dose 50 mg/kg. The conditions noted are these: in vivo. The method, boiled down: (§1)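 Non-tumor-bearing female NMRI nude mice were given a single dose by one of two routes. The iv arm received 5 mg/kg as a bolus in 25% HP-B-CD. The po arm received 50 mg/kg in 0.5% Natrosol (pH 7-8, NaOH titrated). Both used 10 ml/kg. Plasma levels were measured by LC/MS/MS, n=3 per dose group. Parameters came from non-compartmental analysis, with AUC0-24h by linear trapezoidal interpolation.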

Series [2] can be described thus: Clearance in NMRI mouse at 5 mg/kg, iv. The format is ADME, organism-based. The following applies: in vivo. The method, boiled down: as §1
The subject of a further series is SJSA-1. As to the kind of experiment: Antiproliferative activity against human SJSA-1 cells expression wild type p53 incubated for 3 days by Alamar Blue dye based assay. The following applies: SJSA-1, 72 h. The format is functional, cell-based. (In general: Alamar Blue is a resazurin reagent that responds to reducing activity.)
Series [3] can be described thus: Oral bio availability in NMRI mouse at 50 mg/kg. It counts as ADME, organism-based. The following applies: in vivo. The method, boiled down:
as §1

The nature of series [4]: Volume of distribution at steady state in NMRI mouse at 5 mg/kg, iv. It counts as ADME, organism-based. The conditions noted are these: in vivo, read-out: Vdss. The gist of the method: as §1
The nature of series [5]: AUC (0 to 24 hrs) in NMRI mouse at 50 mg/kg, po. The format is ADME, organism-based. On the set-up: time < 24 hr, route oral, dose 50 mg/kg. The following applies: in vivo. The gist of the method:
as §1

The test system of the next series is SK-OV-3. Description: Antiproliferative activity against human SK-OV-3 cells expression p53 mutant incubated for 3 days by Alamar Blue dye based assay. The format is functional, cell-based. The following applies: SK-OV-3, 72 h. The gist of the method:
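p53-mutant SK-OV-3 cells were used in a growth/proliferation assay, with compounds tested up to 25 μM.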

Series [6] has as its target Tumour suppressor p53/oncoprotein Mdm2 (Homo sapiens, UniProt Q00987). Description: Inhibition of GST-tagged MDM2 (amino acids 17 to 111 residues)/p53 (unknown origin) interaction incubated for 15 mins by. The format is protein assay.

Chain of Tumour suppressor p53/oncoprotein Mdm2 (P04637 whole entry, the tested form may be a part): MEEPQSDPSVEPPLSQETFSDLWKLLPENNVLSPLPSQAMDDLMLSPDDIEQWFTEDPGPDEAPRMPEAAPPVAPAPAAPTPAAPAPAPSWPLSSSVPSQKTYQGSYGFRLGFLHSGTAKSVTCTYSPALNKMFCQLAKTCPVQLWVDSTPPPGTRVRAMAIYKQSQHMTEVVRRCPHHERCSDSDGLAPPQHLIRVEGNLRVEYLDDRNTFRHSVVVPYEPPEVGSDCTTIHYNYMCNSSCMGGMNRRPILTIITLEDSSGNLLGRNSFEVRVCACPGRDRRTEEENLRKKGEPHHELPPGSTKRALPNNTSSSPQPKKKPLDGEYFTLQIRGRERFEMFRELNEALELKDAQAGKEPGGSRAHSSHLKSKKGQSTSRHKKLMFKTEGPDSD
Chain of Tumour suppressor p53/oncoprotein Mdm2 (Q00987 whole entry, the tested form may be a part): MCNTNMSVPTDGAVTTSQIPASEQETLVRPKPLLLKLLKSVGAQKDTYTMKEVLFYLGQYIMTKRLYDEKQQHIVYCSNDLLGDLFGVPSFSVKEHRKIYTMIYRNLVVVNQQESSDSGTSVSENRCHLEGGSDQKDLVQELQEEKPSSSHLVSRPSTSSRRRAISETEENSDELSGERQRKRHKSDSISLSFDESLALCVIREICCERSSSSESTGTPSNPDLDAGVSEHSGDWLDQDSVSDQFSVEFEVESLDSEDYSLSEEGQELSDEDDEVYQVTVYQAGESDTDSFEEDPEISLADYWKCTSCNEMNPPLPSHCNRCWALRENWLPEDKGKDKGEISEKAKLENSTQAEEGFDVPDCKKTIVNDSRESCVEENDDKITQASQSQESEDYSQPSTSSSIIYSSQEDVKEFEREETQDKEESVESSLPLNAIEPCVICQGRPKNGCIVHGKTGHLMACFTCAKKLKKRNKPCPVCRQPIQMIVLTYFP

On to `NC(=O)c1ccc([C@H]2C[C@H]3[C@@H](N2)[C@H](c2cccc(Cl)c2F)[C@]2(C(=O)Nc4cc(Cl)ccc42)N3CC2CC2)cc1`, for which, in series [1], the Cmax – broadly, the maximum level reached in the sampled fluid or tissue – came to 6.9 µM. In addition, in series [2], the clearance (as a rule, the rate of elimination divided by the concentration) came to 7.4 mL/min/kg. Also, the IC50 (usually the point on the concentration scale where inhibition reaches its midpoint) was 1.45 µM with SJSA-1 and more than 25 µM in the series with SK-OV-3. Further, in series [3], the bioavailability (commonly dose-corrected exposure relative to a reference, in per cent) is 58%. The Vd in series [4] came to 2 L/kg. Moreover, the AUC(0-t) (as a rule, the area under the concentration-time curve up to a stated or last time point) at 24 h in series [5] came to 100 µM·h. The compound `O=C1Nc2cc(Cl)ccc2[C@]12NC[C@@H]([N+](=O)[O-])[C@@H]2c1cccc(Cl)c1` (racemic) displayed an IC50 in series [6] of 36.5 µM. This counts as double-digit micromolar.

On to `O=C(O)C[C@@H]1N[C@@]2(C(=O)Nc3cc(Cl)ccc32)[C@@H](c2cccc(Cl)c2)[C@@H]1[N+](=O)[O-]` (racemic), for which the IC50 in series [6] came out at 18.6 µM. Take `C[C@H]1[C@@H](NCC(=O)O)[C@H](c2cccc(Cl)c2F)[C@]2(C(=O)Nc3cc(Cl)ccc32)N1CC1CC1`: the figures for the IC50 (in the series with SJSA-1; in series [6]; in the series with SK-OV-3) were 2.88 µM, 0.062 µM and more than 25 µM, respectively. As for `O=C1Nc2cc(Cl)ccc2[C@]12N[C@@H](CO)[C@@H]([N+](=O)[O-])[C@@H]2c1cccc(Cl)c1` (racemic), in series [6], 30.7 µM corresponded to half-maximal inhibition (IC50). Same read-out and setting: the value for `C[C@H]1[C@@H](N)[C@H](c2cccc(Cl)c2)[C@]2(C(=O)Nc3cc(Cl)ccc32)N1CC1CC1` was 0.563 µM; that for `CC(C)(C)CN1C[C@@H](N)[C@H](c2cccc(Cl)c2)[C@]12C(=O)Nc1cc(Cl)ccc12` was 0.819 µM. The same measure, in the same setting: the value for `O=C(O)CN1CC[C@H]2[C@@H]1[C@H](c1cccc(Cl)c1F)[C@]1(C(=O)Nc3cc(Cl)ccc31)N2CC1CC1` (racemic) was 0.039 µM; that for `CC(C)CCN1[C@@H](C)[C@@H](N)[C@H](c2cccc(Cl)c2)[C@]12C(=O)Nc1cc(Cl)ccc12` (racemic) was 1.07 µM; that for `NC(=O)c1cccc(C[C@@H]2N[C@@]3(C(=O)Nc4cc(Cl)ccc43)[C@@H](c3cccc(Cl)c3)[C@@H]2[N+](=O)[O-])c1` (racemic) was 18.3 µM. In turn, `CCOc1cccc(CN2[C@@H](C)[C@@H](N)[C@H](c3cccc(Cl)c3F)[C@]23C(=O)Nc2cc(Cl)ccc23)c1` (racemic) showed an IC50 in series [6] of 0.057 µM. Compound `O=C1Nc2cc(Cl)ccc2[C@]12N[C@@H](Cn1cncn1)[C@@H]([N+](=O)[O-])[C@@H]2c1cccc(Cl)c1` (racemic) showed an IC50 in series [6] of 5.5 µM. Same read-out and setting: as for `CC(=O)N1CC[C@H]2[C@@H]1[C@H](c1cccc(Cl)c1F)[C@]1(C(=O)Nc3cc(Cl)ccc31)N2CC1CC1` (racemic), the figure is 0.212 µM; as for `O=C(O)CN1CC[C@H]2[C@@H]1[C@H](c1cccc(Cl)c1)[C@]1(C(=O)Nc3cc(Cl)ccc31)N2CC1CC1` (racemic), 0.08 µM. As for `O=C1Nc2cc(Cl)ccc2[C@@]12[C@@H](c1cccc(Cl)c1F)[C@@H]1NCC[C@@H]1N2CC1CC1`, the IC50 with SJSA-1 was 2.61 µM; in series [6], 0.137 µM; in the series on SK-OV-3, more than 25 µM.

On to `C[C@H]1[C@@H](N)[C@H](c2cccc(Cl)c2F)[C@]2(C(=O)Nc3cc(Cl)ccc32)N1CC1CC1`, for which the IC50 with SJSA-1 was 2.98 µM; in series [6], 0.157 µM; in the series on SK-OV-3, more than 25 µM. In series [6], `CCOc1cccc(CN2[C@@H](C)[C@@H](N)[C@H](c3cccc(Cl)c3F)[C@]23C(=O)Nc2cc(Cl)ccc23)c1` came in with an IC50 of 0.034 µM. As to `O=C1Nc2cc(Cl)ccc2[C@]12N[C@@H](Cc1c[nH]cn1)[C@@H]([N+](=O)[O-])[C@@H]2c1cccc(Cl)c1` (racemic), the IC50 in series [6] is 15.2 µM. Consider `CCOc1cccc(CN2[C@H]3C[C@H](c4ccc(C(=O)O)cc4)N[C@H]3[C@H](c3cccc(Cl)c3F)[C@]23C(=O)Nc2cc(Cl)ccc23)c1`, for which the concentration in series [1] peaked (Cmax) at 3.4 µM. The clearance in series [2] was 23.2 mL/min/kg. Moreover, the figures for the IC50 in the series with SJSA-1 and with SK-OV-3 were 0.067 µM and more than 25 µM, respectively. In addition, the bioavailability in series [3] is 13%. Further, in series [4], the Vd was determined as 1 L/kg. This compound showed an AUC(0-t) at 24 h in series [5] of 8 µM·h. Consider `CC(C)CCN1[C@@H](Cn2cncn2)[C@@H](N)[C@H](c2cccc(Cl)c2)[C@]12C(=O)Nc1cc(Cl)ccc12` (racemic), for which the IC50 in series [6] was found to be 2.06 µM. For `CCOc1cccc(CN2[C@H]3CCN(CC(=O)O)[C@H]3[C@H](c3cccc(Cl)c3F)[C@]23C(=O)Nc2cc(Cl)ccc23)c1`, the IC50 in the series on SJSA-1 was 0.287 µM; in the series on SK-OV-3 it was more than 25 µM. The compound `COC(=O)c1ccc([C@H]2C[C@H]3[C@@H](N2)[C@H](c2cccc(Cl)c2F)[C@]2(C(=O)Nc4cc(Cl)ccc42)N3CC2CC2)cc1` registered a 50% inhibitory concentration (IC50) in series [6] of 0.081 µM. On the same count and under the same terms, the value for `O=C1Nc2cc(Cl)ccc2[C@]12CNC[C@@H]2c1cccc(Cl)c1` (racemic) was 36 µM. Take `O=C1Nc2cc(Cl)ccc2[C@]12N[C@@H](Cc1ccccc1)[C@@H]([N+](=O)[O-])[C@@H]2c1cccc(Cl)c1` (racemic): in series [6], the IC50 was determined as 15.6 µM. This IC50 lies about 2.3-fold lower than the previous one. The compound `NC(=O)CC[C@@H]1N[C@@]2(C(=O)Nc3cc(Cl)ccc32)[C@@H](c2cccc(Cl)c2)[C@@H]1[N+](=O)[O-]` (racemic) displayed an IC50 in series [6] of 13.5 µM.

Consider `CC(=O)N[C@@H]1[C@H](C)N(CC2CC2)[C@@]2(C(=O)Nc3cc(Cl)ccc32)[C@H]1c1cccc(Cl)c1F`, for which, in series [6], 0.229 µM corresponded to half-maximal inhibition (IC50). The same measure, in the same setting: as for `C[C@@H]1N[C@@]2(C(=O)Nc3cc(Cl)ccc32)[C@@H](c2cccc(Cl)c2)[C@@H]1N` (racemic), the figure is 74 µM; as for `C[C@H]1[C@@H](NCc2ccc(C(=O)O)cc2)[C@H](c2cccc(Cl)c2F)[C@]2(C(=O)Nc3cc(Cl)ccc32)N1CC1CC1`, 0.107 µM.

`C[C@@H]1N[C@@]2(C(=O)Nc3cc(Cl)ccc32)[C@@H](c2cccc(Cl)c2)[C@@H]1[N+](=O)[O-]` (racemic): half-maximal inhibition in series [6] (IC50) was put at 40 µM. On the same count and under the same terms, as for `CSC[C@@H]1N[C@@]2(C(=O)Nc3cc(Cl)ccc32)[C@@H](c2cccc(Cl)c2)[C@@H]1[N+](=O)[O-]` (racemic), the figure is 24.6 µM. On the same count and under the same terms, as for `O=C(O)CC[C@@H]1N[C@@]2(C(=O)Nc3cc(Cl)ccc32)[C@@H](c2cccc(Cl)c2)[C@@H]1[N+](=O)[O-]` (racemic), the figure is 16 µM; as for `CC(C)CN1C[C@@H](N)[C@H](c2cccc(Cl)c2)[C@]12C(=O)Nc1cc(Cl)ccc12`, 0.944 µM.
